Measured values taken from ChEMBL document CHEMBL2040727, “Substituted thiazoles VI. Synthesis and antitumor activity of new 2-acetamido- and 2 or 3-propanamido-thiazole analogs” (2012).

Experiments:
Format in all cases: functional
OVCAR-4 = experiment: Growth inhibition of human OVCAR4 cells at 10 uM after 48 hrs by coulter counter analysis; conditions: OVCAR-4, 48 h, read-out: GI
How it was run: (§1)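 Single-dose NCI 60-line panel screen of test compounds. Cells grown in RPMI 1640 with 10% FBS. Compounds dissolved in DMSO, then diluted in phosphate buffer saline (final DMSO below 1%). Wells run in duplicate at 6 × 10⁴ cells/ml. Controls held PBS and DMSO at matching dilutions. Incubation 48 h at 37 °C under humidified 5% CO2. Cells diluted tenfold in saline and counted by Coulter counter. Percent growth inhibition taken from mean-graph of treated-cell growth.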

SK-MEL-2 = experiment: Growth inhibition of human SK-MEL-2 cells at 10 uM after 48 hrs by coulter counter analysis; conditions: SK-MEL-2, 48 h, read-out: GI; how it was run: as §1
SNB-19 = experiment: Growth inhibition of human SNB19 cells at 10 uM after 48 hrs by coulter counter analysis; conditions: SNB-19, 48 h, read-out: GI; how it was run: as §1
MOLT-4 = experiment: Growth inhibition of human MOLT4 cells at 10 uM after 48 hrs by coulter counter analysis; conditions: MOLT-4, 48 h, read-out: GI; how it was run: as §1
HL-60(TB) = experiment: Growth inhibition of human HL-60(TB) cells at 10 uM after 48 hrs by coulter counter analysis; conditions: HL-60, 48 h, read-out: GI
How it was run: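 Cells grown in RPMI 1640 with 10% FBS. Compound was dissolved in DMSO and diluted in PBS (under 1% DMSO final), then added in duplicate wells to culture at 6 × 10⁴ cells/ml. PBS/DMSO vehicle controls were included. Incubated at 37 °C, humidified 5% CO₂, for 48 h. Cells were diluted 10-fold in saline and Coulter-counted. Single-dose NCI-60 screen, read as percent growth inhibition.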

NCI-H522 = experiment: Growth inhibition of human NCI-H522 cells at 10 uM after 48 hrs by coulter counter analysis; conditions: NCI-H522, 48 h, read-out: GI; how it was run: as §1
IGROV-1 = experiment: Growth inhibition of human IGROV1 cells at 10 uM after 48 hrs by coulter counter analysis; conditions: IGROV-1, 48 h, read-out: GI; how it was run: as §1
MDA-MB-435 = experiment: Growth inhibition of human MDA-MB-435 cells at 10 uM after 48 hrs by coulter counter analysis; conditions: MDA-MB-435, 48 h, read-out: GI; how it was run: as §1
HCT-15 = experiment: Growth inhibition of human HCT15 cells at 10 uM after 48 hrs by coulter counter analysis; conditions: HCT-15, 48 h, read-out: GI; how it was run: as §1
Malme-3M = experiment: Growth inhibition of human MALME-3M cells at 10 uM after 48 hrs by coulter counter analysis; conditions: read-out: GI; how it was run: as §1
SF-268 = experiment: Growth inhibition of human SF268 cells at 10 uM after 48 hrs by coulter counter analysis; conditions: SF-268, 48 h, read-out: GI; how it was run: as §1
LOX IMVI = experiment: Growth inhibition of human LOXIMVI cells at 10 uM after 48 hrs by coulter counter analysis; conditions: read-out: GI; how it was run: as §1
MCF7 = experiment: Growth inhibition of human MCF7 cells at 10 uM after 48 hrs by coulter counter analysis; conditions: MCF7, 48 h, read-out: GI; how it was run: as §1
SF-539 = experiment: Growth inhibition of human SF539 cells at 10 uM after 48 hrs by coulter counter analysis; conditions: SF-539, 48 h, read-out: GI; how it was run: as §1
M14 = experiment: Growth inhibition of human M14 cells at 10 uM after 48 hrs by coulter counter analysis; conditions: M14, 48 h, read-out: GI; how it was run: as §1
UACC-62 = experiment: Growth inhibition of human UACC62 cells at 10 uM after 48 hrs by coulter counter analysis; conditions: UACC-62, 48 h, read-out: GI
How it was run: (§2)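 Single-dose screen in the NCI 60 cell line panel. Cells grown in RPMI 1640 with 10% FBS. Compounds dissolved in DMSO and diluted in phosphate buffered saline, final DMSO under 1%. Duplicate wells seeded from culture at 6 × 10⁴ cells/ml. Incubated 48 h at 37 °C, humidified, 5% CO2. Cells diluted tenfold in saline and Coulter-counted. Percent growth inhibition computed against PBS/DMSO controls.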

A498 = experiment: Growth inhibition of human A498 cells at 10 uM after 48 hrs by coulter counter analysis; conditions: A498, 48 h, read-out: GI; how it was run: as §1
[1] = Growth inhibition of human Hs 578T cells at 10 uM after 48 hrs by coulter counter analysis; conditions: read-out: GI; how it was run: as §1
HCC 2998 = experiment: Growth inhibition of human HCC2998 cells at 10 uM after 48 hrs by coulter counter analysis; conditions: HCC 2998, 48 h, read-out: GI; how it was run: as §1
RXF 393 = experiment: Growth inhibition of human RXF393 cells at 10 uM after 48 hrs by coulter counter analysis; conditions: RXF 393, 48 h, read-out: GI; how it was run: as §1
COLO 205 = experiment: Growth inhibition of human COLO205 cells at 10 uM after 48 hrs by coulter counter analysis; conditions: COLO 205, 48 h, read-out: GI; how it was run: as §1
UACC-257 = experiment: Growth inhibition of human UACC257 cells at 10 uM after 48 hrs by coulter counter analysis; conditions: UACC-257, 48 h, read-out: GI; how it was run: as §2
SK-OV-3 = experiment: Growth inhibition of human SKOV3 cells at 10 uM after 48 hrs by coulter counter analysis; conditions: SK-OV-3, 48 h, read-out: GI; how it was run: as §1
TK-10 = experiment: Growth inhibition of human TK10 cells at 10 uM after 48 hrs by coulter counter analysis; conditions: TK-10, 48 h, read-out: GI; how it was run: as §2

For Cc1cnc(NC(=O)CN2CCN(C)CC2)s1, the inhibition of growth at 10 µM (OVCAR-4) was < 10%, the inhibition of growth at 10 µM (SK-MEL-2) was < 10% and the inhibition of growth at 10 µM (SNB-19) was < 10%. The inhibition of growth at 10 µM (MOLT-4) was < 10%, the inhibition of growth at 10 µM (HL-60(TB)) was < 10% and the inhibition of growth at 10 µM (NCI-H522) was < 10%. The inhibition of growth at 10 µM (IGROV-1) was < 10%, the inhibition of growth at 10 µM (MDA-MB-435) was < 10% and the inhibition of growth at 10 µM (HCT-15) was < 10%. For the same compound, the inhibition of growth at 10 µM (Malme-3M) was < 10%, the inhibition of growth at 10 µM (SF-268) was < 10% and the inhibition of growth at 10 µM (LOX IMVI) was < 10%. For the same compound, the inhibition of growth at 10 µM (MCF7) was < 10%, the inhibition of growth at 10 µM (SF-539) was < 10% and the inhibition of growth at 10 µM (M14) was < 10%. For the same compound, the inhibition of growth at 10 µM (UACC-62) was < 10%, the inhibition of growth at 10 µM (A498) was < 10% and the inhibition of growth at 10 µM [1] was < 10%. For the same compound, the inhibition of growth at 10 µM (HCC 2998) was < 10%, the inhibition of growth at 10 µM (RXF 393) was < 10% and the inhibition of growth at 10 µM (COLO 205) was < 10%.
For Cc1cnc(NC(=O)CN2CCN(c3ccccc3)CC2)s1, the inhibition of growth at 10 µM (OVCAR-4) was < 10%, the inhibition of growth at 10 µM (SK-MEL-2) was < 10% and the inhibition of growth at 10 µM (SNB-19) was < 10%. The inhibition of growth at 10 µM (MOLT-4) was < 10%, the inhibition of growth at 10 µM (HL-60(TB)) was < 10% and the inhibition of growth at 10 µM (NCI-H522) was < 10%. For the same compound, the inhibition of growth at 10 µM (IGROV-1) was < 10%, the inhibition of growth at 10 µM (MDA-MB-435) was < 10% and the inhibition of growth at 10 µM (HCT-15) was < 10%. For the same compound, the inhibition of growth at 10 µM (Malme-3M) was < 10%, the inhibition of growth at 10 µM (SF-268) was < 10% and the inhibition of growth at 10 µM (LOX IMVI) was < 10%. For the same compound, the inhibition of growth at 10 µM (MCF7) was < 10%, the inhibition of growth at 10 µM (SF-539) was < 10% and the inhibition of growth at 10 µM (M14) was < 10%. The inhibition of growth at 10 µM (UACC-62) was < 10%, the inhibition of growth at 10 µM (A498) was < 10% and the inhibition of growth at 10 µM [1] was < 10%. The inhibition of growth at 10 µM (HCC 2998) was < 10%, the inhibition of growth at 10 µM (RXF 393) was < 10% and the inhibition of growth at 10 µM (COLO 205) was < 10%.
In the case of CC(C(=O)Nc1nccs1)N1CCN(C)CC1 (stereo not given), the inhibition of growth at 10 µM (OVCAR-4) was < 10%, the inhibition of growth at 10 µM (SK-MEL-2) was < 10% and the inhibition of growth at 10 µM (SNB-19) was < 10%. For the same compound, the inhibition of growth at 10 µM (MOLT-4) was < 10%, the inhibition of growth at 10 µM (HL-60(TB)) was 11.2% and the inhibition of growth at 10 µM (NCI-H522) was < 10%. The inhibition of growth at 10 µM (IGROV-1) was < 10%, the inhibition of growth at 10 µM (UACC-257) was < 10% and the inhibition of growth at 10 µM (MDA-MB-435) was < 10%. For the same compound, the inhibition of growth at 10 µM (HCT-15) was < 10%, the inhibition of growth at 10 µM (SK-OV-3) was < 10% and the inhibition of growth at 10 µM (Malme-3M) was < 10%. The inhibition of growth at 10 µM (TK-10) was < 10%, the inhibition of growth at 10 µM (SF-268) was < 10% and the inhibition of growth at 10 µM (LOX IMVI) was < 10%. For the same compound, the inhibition of growth at 10 µM (MCF7) was < 10%, the inhibition of growth at 10 µM (SF-539) was < 10% and the inhibition of growth at 10 µM (M14) was < 10%. The inhibition of growth at 10 µM (UACC-62) was < 10%, the inhibition of growth at 10 µM (A498) was < 10% and the inhibition of growth at 10 µM [1] was < 10%. The inhibition of growth at 10 µM (HCC 2998) was < 10%, the inhibition of growth at 10 µM (RXF 393) was < 10% and the inhibition of growth at 10 µM (COLO 205) was < 10%.
With Cc1csc(NC(=O)C(C)N2CCN(C)CC2)n1 (stereo not given) the inhibition of growth at 10 µM (OVCAR-4) was 16.2%, the inhibition of growth at 10 µM (SK-MEL-2) was < 10% and the inhibition of growth at 10 µM (SNB-19) was < 10%. The inhibition of growth at 10 µM (MOLT-4) was 12.1%, the inhibition of growth at 10 µM (HL-60(TB)) was < 10% and the inhibition of growth at 10 µM (NCI-H522) was 66.3%. For the same compound, the inhibition of growth at 10 µM (IGROV-1) was < 10%, the inhibition of growth at 10 µM (UACC-257) was < 10% and the inhibition of growth at 10 µM (MDA-MB-435) was 11.2%. The inhibition of growth at 10 µM (HCT-15) was 25.5%, the inhibition of growth at 10 µM (SK-OV-3) was < 10% and the inhibition of growth at 10 µM (Malme-3M) was 17.6%. The inhibition of growth at 10 µM (TK-10) was < 10%, the inhibition of growth at 10 µM (SF-268) was < 10% and the inhibition of growth at 10 µM (LOX IMVI) was 46.4%. For the same compound, the inhibition of growth at 10 µM (MCF7) was 35.6%, the inhibition of growth at 10 µM (SF-539) was < 10% and the inhibition of growth at 10 µM (M14) was 25.5%. The inhibition of growth at 10 µM (UACC-62) was 24%, the inhibition of growth at 10 µM (A498) was < 10% and the inhibition of growth at 10 µM [1] was < 10%. The inhibition of growth at 10 µM (HCC 2998) was < 10%, the inhibition of growth at 10 µM (RXF 393) was < 10% and the inhibition of growth at 10 µM (COLO 205) was < 10%.
